Test [1] in a line: Cytotoxicity against human U87MG cells after 72 hrs by MTT assay. Conditions: U-87 MG. The class given is functional, cell-based, U-87MG ATCC. The method in brief: (§1)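 Cells grown in MEM with 10% FBS; about 4 × 10³ cells per well, preincubated 24 h at 37 °C in 5% CO₂, then exposed to compound for 72 h. Each line tested three times; IC50 is mean of three determinations.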
For orientation: Tetrazolium assays rely on reduction of a dye to a coloured formazan, in cell work by metabolically active cells.

Another test has as its system A549. Description: Cytotoxicity against human A549 cells after 72 hrs by MTT assay. It is filed as functional, cell-based. Conditions: A549, 72 h. The method in brief:
as §1

The subject of a further test is MKN-45. Description: Cytotoxicity against human MKN45 cells after 72 hrs by MTT assay. Particulars: MKN-45, 72 h.
Test [2] can be described thus: Cytotoxicity against human H460 cells after 72 hrs by MTT assay. Particulars: NCI-H460, 72 h.
A further test relates to HT-29. Description: Cytotoxicity against human HT-29 cells after 72 hrs by MTT assay. Particulars: HT-29, 72 h.

SMILES strings stand for the structures.

One may read the IC50 as the concentration that gives 50% inhibition.

On to `COc1cc2c(Oc3ccc(NC(=O)c4cc(-c5ccc(F)cc5)ccn4)cc3F)ccnc2cc1OCCCN1CCCC1`, for which the IC50 in test [1] was 1780 nM; in the test on A549, 1800 nM; in the test on MKN-45, 350 nM; in test [2], 370 nM; with HT-29, 430 nM.
For `COc1cc2c(Oc3ccc(NC(=O)c4cc(-c5ccccc5F)ccn4)cc3F)ccnc2cc1OCCCN1CCOCC1` the same measures were 3030 nM, 3990 nM, 1310 nM, 680 nM and 400 nM.
Take `COc1ccc(-c2ccnc(C(=O)Nc3ccc(Oc4ccnc5cc(OCCCN6CCCCC6)c(OC)cc45)c(F)c3)c2)cc1`: the concentration for half-maximal inhibition (IC50) turned out to be 570 nM with MKN-45, 200 nM in test [2] and 690 nM in the test with HT-29.
For `COc1cc2c(Oc3ccc(NC(=O)c4cc(-c5ccccc5C)ccn4)cc3F)ccnc2cc1OCCCN1CCOCC1`, in that order: 1140 nM, 2130 nM and 1050 nM.
Take `COc1ccc(-c2ccnc(C(=O)Nc3ccc(Oc4ccnc5cc(OCCCN6CCOCC6)c(OC)cc45)c(F)c3)c2)c(OC)c1`: the IC50 with MKN-45 worked out at 6680 nM; in test [2], 12700 nM; in the test with HT-29 it was 1530 nM.
In the case of `COc1cc2c(Oc3ccc(NC(=O)c4cc(-c5ccc(F)cc5)ccn4)cc3F)ccnc2cc1OCCCN1CCOCC1`, the 50% inhibitory concentration (IC50) is 870 nM in the test on MKN-45, 1870 nM in test [2] and 1000 nM in the test with HT-29.
For `COc1ccc(-c2ccnc(C(=O)Nc3ccc(Oc4ccnc5cc(OCCCN6CCN(C)CC6)c(OC)cc45)c(F)c3)c2)c(OC)c1` the same measures were 330 nM, 430 nM and 420 nM.
On to `COc1cc2c(Oc3ccc(NC(=O)c4cc(-c5ccc(F)cc5)ccn4)cc3F)ccnc2cc1OCCCN1CCN(C)CC1`, for which the figures for the IC50 (in the test with MKN-45; in test [2]; in the test with HT-29) were 510 nM, 430 nM and 1460 nM, respectively.
For `COc1cc2c(Oc3ccc(NC(=O)c4nccc(-c5ccc(F)cc5)n4)cc3F)ccnc2cc1OCCCN1CCCCC1` the same measures were 930 nM, 240 nM and 120 nM.
For `COc1cc2c(Oc3ccc(NC(=O)c4nccc(-c5ccc(F)cc5)n4)cc3F)ccnc2cc1OCCCN1CCN(C)CC1`, the IC50 was determined as 910 nM in test [1]; 680 nM in the test on A549; 90 nM with MKN-45; 63 nM in test [2]; 42 nM in the test with HT-29.
As for `COc1cc2c(Oc3ccc(NC(=O)c4cc(-c5ccccc5)ccn4)cc3F)ccnc2cc1OCCCN1CCOCC1`, the IC50 in test [1] came out at 1280 nM; in the test with A549, 3450 nM; with MKN-45 it was 280 nM; in test [2], 350 nM; in the test with HT-29, 330 nM.
For `COc1cc2c(Oc3ccc(NC(=O)c4cc(-c5ccccc5)ccn4)cc3F)ccnc2cc1OCCCN1CCCC1`, in that order: 1010 nM, 1580 nM, 210 nM, 130 nM and 120 nM.
As for `COc1cc2c(Oc3ccc(NC(=O)c4nccc(-c5ccc(C)cc5)n4)cc3F)ccnc2cc1OCCCN1CCOCC1`, the 50% inhibitory concentration (IC50) turned out to be 2400 nM in test [1]; 2240 nM in the test with A549; 310 nM in the test on MKN-45; 300 nM in test [2]; 240 nM in the test on HT-29.
For `COc1cc2c(Oc3ccc(NC(=O)c4nccc(-c5ccc(F)cc5F)n4)cc3F)ccnc2cc1OCCCN1CCCCC1` the same measures were 780 nM, 470 nM, 1120 nM, 550 nM and 400 nM.
With `COc1cc2c(Oc3ccc(NC(=O)c4nccc(-c5ccccc5)n4)cc3F)ccnc2cc1OCCCN1CCOCC1`, the IC50 in test [1] worked out at 1350 nM; in the test on A549, 510 nM; in the test with MKN-45, 260 nM; in test [2], 240 nM; in the test on HT-29 it was 150 nM.
For `COc1cc2c(Oc3ccc(NC(=O)c4nccc(-c5ccc(F)cc5)n4)cc3F)ccnc2cc1OCCCN1CCCC1`, the concentration for half-maximal inhibition (IC50) in test [1] was 1130 nM; in the test on A549, 990 nM; in the test with MKN-45 it was 490 nM; in test [2], 300 nM; with HT-29, 160 nM.
As to `COc1ccc(-c2ccnc(C(=O)Nc3ccc(Oc4ccnc5cc(OCCCN6CCCC6)c(OC)cc45)c(F)c3)c2)c(OC)c1`, the values for the IC50 (in the test with MKN-45; in test [2]; with HT-29) were 740 nM, 520 nM and 630 nM, respectively.
For `COc1cc2c(Oc3ccc(NC(=O)c4cc(-c5ccc(F)cc5)ccn4)cc3F)ccnc2cc1OCCCN1CCCCC1`, the IC50 in test [1] was 12500 nM; in the test with A549 it was 10100 nM; in the test with MKN-45, 1240 nM; in test [2], 250 nM; in the test on HT-29, 1370 nM.
In the case of `COc1cc2c(Oc3ccc(NC(=O)c4cc(-c5ccccc5F)ccn4)cc3F)ccnc2cc1OCCCN1CCCC1`, the IC50 in test [1] was 610 nM; in the test with A549, 430 nM; in the test on MKN-45, 230 nM; in test [2], 140 nM; in the test with HT-29 it was 230 nM.
Turning to `COc1cc2c(Oc3ccc(NC(=O)c4nccc(-c5ccc(C)cc5)n4)cc3F)ccnc2cc1OCCCN1CCCC1`, the IC50 with MKN-45 came out at 240 nM; in test [2] it was 440 nM; in the test on HT-29 it was 670 nM.
In the case of `COc1cc2c(Oc3ccc(NC(=O)c4cc(-c5ccc(C)cc5)ccn4)cc3F)ccnc2cc1OCCCN1CCCCC1`, the results for the 50% inhibitory concentration (IC50) (with MKN-45; in test [2]; in the test with HT-29) were 1670 nM, 160 nM and 340 nM, respectively.
With `COc1cc2c(Oc3ccc(NC(=O)c4nccc(-c5ccccc5)n4)cc3F)ccnc2cc1OCCCN1CCCCC1`, the IC50 amounted to 1030 nM with MKN-45, 330 nM in test [2] and 260 nM in the test on HT-29.
For `COc1cc2c(Oc3ccc(NC(=O)c4nccc(-c5ccc(F)cc5)n4)cc3F)ccnc2cc1OCCCN1CCOCC1`, the IC50 was determined as 360 nM with MKN-45, 220 nM in test [2] and 110 nM with HT-29.
For `COc1cc2c(Oc3ccc(NC(=O)c4nccc(-c5ccc(C)cc5)n4)cc3F)ccnc2cc1OCCCN1CCN(C)CC1`, in that order: 340 nM, 160 nM and 210 nM.
Regarding `COc1cc2c(Oc3ccc(NC(=O)c4cc(-c5ccc(C)cc5)ccn4)cc3F)ccnc2cc1OCCCN1CCCC1`, the IC50 in test [1] is 560 nM; in the test on A549 it was 1060 nM; with MKN-45 it was 440 nM; in test [2], 160 nM; in the test with HT-29, 350 nM.
Consider `COc1cc2c(Oc3ccc(NC(=O)c4cc(-c5ccccc5)ccn4)cc3F)ccnc2cc1OCCCN1CCN(C)CC1`, for which the concentration for half-maximal inhibition (IC50) was found to be 1010 nM in test [1]; 340 nM with A549; 150 nM in the test on MKN-45; 91 nM in test [2]; 82 nM in the test on HT-29.
Regarding `COc1ccc(-c2ccnc(C(=O)Nc3ccc(Oc4ccnc5cc(OCCCN6CCN(C)CC6)c(OC)cc45)c(F)c3)c2)cc1`, the figures for the IC50 (with MKN-45; in test [2]; in the test with HT-29) were 250 nM, 370 nM and 390 nM, respectively.
For `COc1ccc(-c2ccnc(C(=O)Nc3ccc(Oc4ccnc5cc(OCCCN6CCCC6)c(OC)cc45)c(F)c3)c2)cc1`, in that order: 150 nM, 200 nM and 350 nM.
For `COc1cc2c(Oc3ccc(NC(=O)c4nccc(-c5ccccc5)n4)cc3F)ccnc2cc1OCCCN1CCCC1`, in that order: 1360 nM, 1120 nM and 390 nM.
For `COc1cc2c(Oc3ccc(NC(=O)c4cc(-c5ccc(C(F)(F)F)cc5)ccn4)cc3F)ccnc2cc1OCCCN1CCOCC1` the same measures were 78800 nM, 52700 nM and 5070 nM.
Take `COc1cc2c(Oc3ccc(NC(=O)c4cc(-c5ccccc5C)ccn4)cc3F)ccnc2cc1OCCCN1CCCC1`: the values for the IC50 (with MKN-45; in test [2]; in the test on HT-29) were 440 nM, 420 nM and 1150 nM, respectively.
`COc1cc2c(Oc3ccc(NC(=O)c4cc(-c5ccccc5C)ccn4)cc3F)ccnc2cc1OCCCN1CCN(C)CC1`: the IC50 in test [1] is 2030 nM; in the test on A549 it was 1330 nM; in the test on MKN-45, 240 nM; in test [2], 150 nM; in the test on HT-29, 180 nM.
Regarding `COc1cc2c(Oc3ccc(NC(=O)c4cc(-c5ccc(C(F)(F)F)cc5)ccn4)cc3F)ccnc2cc1OCCCN1CCN(C)CC1`, the half-inhibitory concentration (IC50) amounted to 330 nM in the test on MKN-45, 160 nM in test [2] and 200 nM in the test with HT-29.
In the case of `COc1cc2c(Oc3ccc(NC(=O)c4cc(-c5ccccc5)ccn4)cc3F)ccnc2cc1OCCCN1CCCCC1`, the 50% inhibitory concentration (IC50) in test [1] is 790 nM; with A549 it was 1800 nM; with MKN-45, 270 nM; in test [2] it was 120 nM; in the test with HT-29, 270 nM.
For the compound `COc1cc2c(Oc3ccc(NC(=O)c4cc(-c5ccc(C(F)(F)F)cc5)ccn4)cc3F)ccnc2cc1OCCCN1CCCC1`, the concentration for half-maximal inhibition (IC50) in the test on MKN-45 amounted to 260 nM; in test [2] it was 250 nM; with HT-29, 720 nM.
For `COc1cc2c(Oc3ccc(NC(=O)c4cc(-c5ccccc5F)ccn4)cc3F)ccnc2cc1OCCCN1CCCCC1`, the half-inhibitory concentration (IC50) in the test on MKN-45 stood at 180 nM; in test [2], 130 nM; in the test with HT-29, 320 nM.
For `COc1ccc(-c2ccnc(C(=O)Nc3ccc(Oc4ccnc5cc(OCCCN6CCOCC6)c(OC)cc45)c(F)c3)c2)cc1` the same measures were 1150 nM, 3120 nM and 1340 nM.
For the compound `COc1cc2c(Oc3ccc(NC(=O)c4cc(-c5ccccc5F)ccn4)cc3F)ccnc2cc1OCCCN1CCN(C)CC1`, the IC50 with MKN-45 came to 150 nM; in test [2] it was 140 nM; in the test with HT-29 it was 220 nM.
Regarding `COc1cc2c(Oc3ccc(NC(=O)c4nccc(-c5ccc(F)cc5F)n4)cc3F)ccnc2cc1OCCCN1CCOCC1`, the half-inhibitory concentration (IC50) in the test with MKN-45 came out at 960 nM; in test [2], 1030 nM; with HT-29, 2190 nM.

The values above are taken from ChEMBL document CHEMBL2434847, “Design, synthesis, and structure-activity relationships of novel 6,7-disubstituted-4-phenoxyquinoline derivatives as potential antitumor agents” (Eur J Med Chem, 2013).
